The data set is described as follows: Toxicity liver stage against HepG2, at 10uM. The class given is cell-based. Also on record: test concentration 10 uM, cell line HepG2-A16-CD81EGFP. Particulars: human, HepG2-A16-CD81EGFP cells; read-out: INHIBITION
A digest of the protocol: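 Uninfected HepG2-A16-CD81EGFP cells, 3 × 10^3 per well, 1536-well, plated on prespotted compound at 10 μM final, parasite-free screening media added to match infected plates; puromycin 10 μM positive, DMSO 0.5% negative; run in parallel with 48 h PbLuc assay at 37 °C, 5% CO2; viability by CellTiter-Glo luminescence, normalized to controls.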
As for `O=C(NCCCO)c1cc(-c2ccc3c(c2)CCO3)n[nH]1`, the cytotoxicity at 10 µM was -4.24%. As for `Cc1ccc(C(=O)N2CCC3(CC2)CC(NC(=O)C(C)C)CO3)cc1` (configuration not stated), the cytotoxicity at 10 µM is -1.89%.

As for `O=C(N[C@]12CC1CN(C(=O)c1ccco1)C2)c1cccc(F)c1` (some centres not stated), the cytotoxicity at 10 µM was -15.3%. In the case of `COCCN1C(=O)CCC12CCN(C(=O)CNC(C)=O)CC2` it was 3.47%; in that of `Cc1ccccc1N1CC2(CCN(c3nncs3)C2)CC1=O` (configuration not stated), -7.74%; in that of `CCC1=N[C@@]2(CC[C@@H]3CN(S(=O)(=O)CC(C)C)C[C@@H]32)C(=O)N1CC`, 0.167%.

As for `O=C(NCCCN1CCCC1=O)c1nc(-c2ccc3cc[nH]c3c2)no1`, the cytotoxicity at 10 µM was -7.99%.

With `COCCC(=O)N1CCN(C)c2ncccc2C1`, the cytotoxicity at 10 µM was -8.28%. With `CNc1cccc(C2CN(C(=O)CNS(C)(=O)=O)CCO2)n1` (configuration not stated) the figure was -2.24%; with `Cc1ncncc1C(=O)N1CCOC(C)(C(=O)NC2CCCC2)C1` (configuration not stated), -36.4%; with `CSCC(CCO)Nc1nc(C(F)F)nc2ccccc12` (configuration not stated), -5.52%. Turning to `Cc1nc(C(C)C)sc1C(=O)N1CCC(C(N)=O)CC1`, the cytotoxicity at 10 µM came out at 1.68%. With `O=C(O)c1cnc(OCC2CC2)c(Cl)c1` the figure was -5.38%; with `CC(C)COCCNC(=O)NC1CCCN(c2cnn(C)c2)C1` (configuration not stated), 9.39%; with `O=C(NCc1nncn1C1CC1)C1(c2ccccc2)CCOCC1`, 3.31%. Regarding `COc1ccc(CNC(=O)N2CCCN(CC3CCCCC3)CC2)cn1`, the cytotoxicity at 10 µM was -3.36%. In the case of `CN(Cc1cc(Br)cn1C)C(=O)c1cc(Cl)ccn1` it was -11%; in that of `Cc1noc(C)c1CC(=O)NCCN1CCN(S(C)(=O)=O)CC1`, -5.87%.

`CC(C(=O)N1CCN(c2ccc(F)cc2)CC1)n1ccnc1` (configuration not stated): the cytotoxicity at 10 µM came out at 1.05%.

As to `Cc1ccc(O)c(C(=O)N2CCC(CNC(=O)OC(C)(C)C)C2)c1` (configuration not stated), the cytotoxicity at 10 µM was 16.4%. As for `CC(C)=CCNC1CCCN(c2ccc(C)nn2)C1` (configuration not stated), the cytotoxicity at 10 µM was found to be 5.23%.

Consider `COCCNC(=O)Nc1ccc(CN2CCOC2=O)cc1`, for which the cytotoxicity at 10 µM is -4.62%. As to `CCc1nc(CNC(=O)Nc2nc(COC)cs2)cs1`, the cytotoxicity at 10 µM was -0.67%. With `CCn1ncc2c1CCCC2NCc1csc(COC)n1` (configuration not stated) the figure was 1.17%; with `CNC(=O)c1ccc(OC)c(NCc2noc(-c3ccsc3)n2)c1`, 0.736%; with `COCCN1CCN(CC(=O)N(C)Cc2ccccc2)CC1C` (configuration not stated), -144%. Regarding `Cn1cc(CNC(=O)C2COCC(=O)N2Cc2ccccc2)cn1` (configuration not stated), the cytotoxicity at 10 µM was -4.88%.

Consider `Cc1occc1C(=O)N1CCC(C(O)c2ccc(Cl)cc2)CC1` (configuration not stated), for which the cytotoxicity at 10 µM is -0.342%. With `CNC(=O)c1csc(-c2ccoc2)n1` the figure was -5.64%; with `Cc1cccc(NC(=O)NC2CCN(C3CCOC3)CC2)c1` (configuration not stated), 4.24%.

Turning to `Cc1cccc(C)c1OCCCN1CCC(n2cncn2)CC1`, the cytotoxicity at 10 µM is -24.3%. With `N#Cc1ccc(N2CCN(c3nccs3)CC2)nc1` the figure was 31%. With `CCC[C@@H](NC(N)=O)C(=O)N1Cc2ccccc2-c2ccccc2C1` the figure was 5.17%; with `O=S(=O)(Cc1ccccc1Cl)NC(CO)c1ccco1` (configuration not stated), -6.86%.

For `CCc1ncc(C(=O)NCCNC(=O)Cc2ccc(F)cc2)s1`, the cytotoxicity at 10 µM is -2.57%. In the case of `CCn1c(Cn2cccn2)nnc1C1CCN(Cc2ccc(C)o2)CC1` it was -1.14%; in that of `Cc1ccsc1-c1nnc(SCC(=O)O)n1C(C)c1ccccc1` (configuration not stated), -4.65%; in that of `O=C1CCC2(CCN(Cc3nccs3)CC2)CN1CCCO`, -7.56%. With `Cc1ccsc1CN(CCN(C)C)C(=O)c1ccc(C#N)nc1` the figure was -120%; with `O=C(Nc1ccccc1OCCc1ccccn1)N1CC[C@@H](O)C1`, 4.4%. In the case of `CNC(=O)[C@@H]1C[C@@H](N)CN1Cc1cc2cc(C)cc(C)c2[nH]c1=O` it was -5.23%.

Consider `Cc1nc(N)nc(C)c1CC(=O)N1CCCN(CC2CC2)C(C(C)C)C1` (configuration not stated), for which the cytotoxicity at 10 µM was -142%. In the case of `CCOc1cccc(CN2CCCC(Nc3ccc(F)cc3)C2)c1O` (configuration not stated) it was -8.93%; in that of `c1ncn(Cc2nnc(C3CCN(C4CCOCC4)CC3)n2C2CC2)n1`, -3.51%; in that of `CSCC[C@H](NC(C)=O)c1nc(CCc2ccccc2)n[nH]1`, 5.08%. Consider `Nc1cc(-c2cccc3ccnn23)ccn1`, for which the cytotoxicity at 10 µM stood at 0.858%.

On to `CCCOCCCNc1nccc(-c2cn(C)nc2C)n1`, for which the cytotoxicity at 10 µM was -10.5%. With `Cn1nccc1CNC(=O)CCn1nc(C(F)(F)F)cc1C1CC1` the figure was -8.74%; with `COc1ccc(CN2CCC3(CC(Nc4ccncn4)C3)C2)c(OC)c1` (configuration not stated), 2.43%. With `CCc1noc(CN2CCCN(Cc3cccs3)CC2)n1` the figure was 2.76%; with `O=C(CCOc1cccc(F)c1)N1CCCC1Cn1cccn1` (configuration not stated), -5.7%; with `Cc1noc2ncc(C(=O)NCC3CCS(=O)(=O)C3)cc12` (configuration not stated), -18.9%. With `Clc1cccc(Cl)c1-c1nnc(CNCCn2cccn2)o1` the figure was -6.46%; with `CC(C)NC(=O)c1cc(Br)c2c(c1)OCCO2`, -13.3%.

Take `COc1c(C2CCCN2C(=O)c2ccc(C#N)c(C)n2)c(C)nn1C` (configuration not stated): the cytotoxicity at 10 µM was -8.45%.

Consider `CC(C)CCCNC(=O)Nc1ccc(C(N)=O)c(Cl)c1`, for which the cytotoxicity at 10 µM was 4.69%. Take `CC(NC(=O)NCc1ccccc1Cl)c1ccccn1` (configuration not stated): the cytotoxicity at 10 µM is -11.1%. `O=C(CCCOc1cccc(F)c1)N1CCCC(n2cncn2)C1` (configuration not stated): the cytotoxicity at 10 µM is -13.2%. In the case of `O=C(NCCCn1cccn1)NCC(c1ccco1)N1CCCC1` (configuration not stated), the cytotoxicity at 10 µM is -13.3%. With `CCn1c(C)nnc1CN(C)C1CCN(CCS(=O)(=O)CC)C1` (configuration not stated) the figure was -1.17%. `CCn1cc(CN2CCCN(C(=O)c3ccc(C)nc3)CC2)cn1`: the cytotoxicity at 10 µM was -10.4%. In the case of `O=C(c1ccc2[nH]nnc2c1)N1CCCC(n2cccn2)C1` (configuration not stated) it was -1.56%; in that of `Cc1noc(C2CCCN(C(=O)c3cc(Cl)ccc3F)C2)n1` (configuration not stated), 2.66%; in that of `O=C(NCC1CC1)c1nc2c(o1)CN(CC1CC1)C2`, -147%. With `CN(C)C(=O)COCC1CN(Cc2cccs2)Cc2ncn(C)c21` (configuration not stated), the cytotoxicity at 10 µM was determined as 13.1%. In the case of `OC(CN1CCN(Cc2ccc(F)c(F)c2)CC1)C1CC1` (configuration not stated) it was -22.2%; in that of `O=S(=O)(C1CC1)N1CCC[C@]2(C[C@@H](Oc3ccccn3)CO2)C1`, -144%; in that of `CCS(=O)(=O)N1CCC[C@]2(C(=O)N(C)C)CN(c3ncccn3)C[C@@H]2C1`, -3.26%. `CCN(CC)c1ncnc2c1CCN(C(=O)Cc1ccccn1)CC2`: the cytotoxicity at 10 µM was 3.13%. With `Cc1cccc(CN2CCO[C@H]3[C@H](Oc4ccccn4)CC[C@@H]32)n1` the figure was -4.65%.

As to `COCCN1C(=O)[C@@H]2CC[C@H]1CN(c1nccc(C3CCCC3)n1)C2`, the cytotoxicity at 10 µM came to 7.67%.

For the molecule `O=C(c1ccccc1)N1C[C@H]2CC[C@@H](C1)N(S(=O)(=O)c1cccnc1)C2`, the cytotoxicity at 10 µM is -9.33%.

The values above are taken from ChEMBL document CHEMBL4513216, “Probing the Open Global Health Chemical Diversity Library for Multistage-Active Starting Points for Next-Generation Antimalarials” (ACS Infect Dis, 2020).
